In ChEMBL document CHEMBL1156948, “Statistical molecular design of a focused salicylidene acylhydrazide library and multivariate QSAR of inhibition of type III secretion in the Gram-negative bacterium Yersinia” (Bioorg Med Chem, 2010) one finds inhibition and Activity data, which are given here for 16 compounds.

Activity calls are given as the source filed them. No rule for the calls is given here.

Test [1] has as its system Yersinia pseudotuberculosis YPIII. Put plainly: Inhibition of T3S in Yersinia pseudotuberculosis YPIII expressing yopE-luxAB at 6.25 uM after 3 hrs by luciferase reporter gene assay. Put shortly:
(§1)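 Strain YPIII pIB102 (yopE-luxAB) grown overnight at room temperature in BHI with 5 mM EGTA and 20 mM MgCl2 (calcium depletion), adjusted to OD600 0.088–0.095. Compound added from DMSO at 1.56–200 µM final (eight concentrations). Shaken 1 h at room temperature, then 2 h at 37 °C. Decanal added and light emission read immediately. Triplicates, repeated at least three times.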

The test system of test [2] is Yersinia pseudotuberculosis. Nature of the test: Antibacterial activity against Yersinia pseudotuberculosis expressing pIB102 at 100 uM after 23 hrs by broth dilution assay. It is filed as functional, organism-based. The procedure, abridged: (§2)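 Wild-type pIB102 grown overnight in LB at room temperature, diluted to OD600 = 0.1 in LB with 2.5 mM CaCl2. Compound added from DMSO stock to final 50 and 100 µM. Incubated at 37 °C with absorbance at 595 nm read over 23 h.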

Test [3] concerns Yersinia pseudotuberculosis. Nature of the test: Antibacterial activity against Yersinia pseudotuberculosis expressing pIB102 at 50 uM after 23 hrs by broth dilution assay. It is filed as functional, organism-based. Put shortly:
as §2

For test [4], the system named is Yersinia pseudotuberculosis YPIII. Put plainly: Inhibition of T3S in Yersinia pseudotuberculosis YPIII expressing yopE-luxAB at 3.13 uM after 3 hrs by luciferase reporter gene assay. Put shortly: as §1
For test [5] the test system is unchanged. Nature of the test: Inhibition of T3S in Yersinia pseudotuberculosis YPIII expressing yopE-luxAB at 25 uM after 3 hrs by luciferase reporter gene assay. Put shortly: as §1
Test [6] has the same test system. Put plainly: Inhibition of T3S in Yersinia pseudotuberculosis YPIII expressing yopE-luxAB at 200 uM after 3 hrs by luciferase reporter gene assay. The procedure, abridged: as §1
The test system is the same in test [7]. Put plainly: Inhibition of T3S in Yersinia pseudotuberculosis YPIII expressing yopE-luxAB at 50 uM after 3 hrs by luciferase reporter gene assay. The procedure, abridged:
as §1

Test [8] deals with Escherichia coli. Nature of the test: Antibacterial activity against Escherichia coli DH5[alpha] at 100 uM after 23 hrs by broth dilution assay. It is filed as functional, organism-based. The procedure, abridged: (§3)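 Overnight LB culture of E. coli DH5α grown at 37 °C, diluted to OD600 0.1 in LB with 2.5 mM CaCl2; compound added from DMSO stock to final 50 or 100 µM. Incubated at 37 °C with absorbance at 595 nm followed over 23 h.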

In test [9] the test system is Yersinia pseudotuberculosis YPIII. Put plainly: Inhibition of T3S in Yersinia pseudotuberculosis YPIII expressing yopE-luxAB at 100 uM after 3 hrs by luciferase reporter gene assay. Put shortly: as §1
The test system is the same in test [10]. Nature of the test: Inhibition of T3S in Yersinia pseudotuberculosis YPIII expressing yopE-luxAB at 12.5 uM after 3 hrs by luciferase reporter gene assay. Put shortly: as §1
The subject of test [11] is Escherichia coli. Put plainly: Antibacterial activity against Escherichia coli DH5[alpha] at 50 uM after 23 hrs by broth dilution assay. It is filed as functional, organism-based. Put shortly:
as §3

For test [12], the system named is Yersinia pseudotuberculosis YPIII. Put plainly: Inhibition of T3S in Yersinia pseudotuberculosis YPIII expressing yopE-luxAB at 1.56 uM after 3 hrs by luciferase reporter gene assay. The procedure, abridged: as §1

Turning to `COc1ccc(/C=N/NC(=O)C(N)=O)c(O)c1`, the inhibition in test [1] is 4%; in [4], -6%; in [5], 13%; in test [6], 97%; in test [7], 73%; in test [9], 94%. In addition, the inhibition in test [10] is 8%. Moreover, the outcome (in [2]; in test [3]; with Escherichia coli [8]; with Escherichia coli [11]) was inactive.
In the case of `COc1cc([N+](=O)[O-])cc(/C=N/NC(=O)c2ccncc2)c1O`, the inhibition turned out to be 16% in test [1]; 8% in [4]; 28% in test [5]; 51% in test [6]; 35% in [7]; 42% in [9]. In addition, in test [10], the inhibition was 21%. In addition, the result (in test [2]; in test [3]; with Escherichia coli [8]; with Escherichia coli [11]) was inactive.
On to `COc1ccc(C(=O)N/N=C/c2cc(F)cc(Cl)c2O)cc1OC`, for which the inhibition was -10% in test [12]; 6% in test [1]; 10% in [5]; 64% in [6]; 38% in test [7]; 56% in test [9]. The inhibition in test [10] was 0%. The result (in test [2]; in test [3]; in the test on Escherichia coli [8]; with Escherichia coli [11]) was inactive.
On to `CC(C)(C)c1cc(/C=N/NC(=O)COc2ccc([N+](=O)[O-])cc2)c(O)c(C(C)(C)C)c1`, for which the inhibition in test [1] is 7%; in test [4] it was -2%; in test [5], 12%; in [6], 4%; in test [7] it was 18%; in test [9], 18%. Further, the inhibition in [10] came to 14%. Moreover, the result (in [2]; in test [3]; with Escherichia coli [8]; in the test with Escherichia coli [11]) was inactive.
As for `COc1cc(/C=N/NC(=O)COc2ccc([N+](=O)[O-])cc2)c(O)c(OC)c1`, the inhibition in [1] was 13%; in [4], -1%; in test [5], 18%; in test [6], -2%; in test [7] it was 16%; in [9], 14%. Moreover, the inhibition in [10] came out at 14%. Moreover, the outcome (in [2]; in test [3]; in the test with Escherichia coli [8]; in the test on Escherichia coli [11]) was inactive.
As to `COc1cccc(C(=O)N/N=C/c2cc(C(C)(C)C)cc(C(C)(C)C)c2O)c1`, the inhibition amounted to 7% in [1]; 4% in [4]; 14% in test [5]; 11% in [6]; 23% in test [7]; 21% in test [9]. The inhibition in test [10] was found to be 13%. In addition, the result (in [2]; in test [3]; in the test on Escherichia coli [8]; in the test on Escherichia coli [11]) was inactive.
`COc1ccc(Br)c(C(=O)N/N=C/c2ccc(Cl)cc2O)c1`: the inhibition in test [1] was found to be 10%; in test [4], 14%; in test [5], 31%; in [6] it was 58%; in test [7], 36%; in [9] it was 49%. Also, in [10], the inhibition was 25%. Besides, the outcome (in test [2]; in test [3]; in the test on Escherichia coli [8]; with Escherichia coli [11]) was inactive.
On to `O=C(N/N=C/c1cc([N+](=O)[O-])cc([N+](=O)[O-])c1O)c1ccc(Br)cc1`, for which the inhibition in [1] was 9%; in test [4], -6%; in test [5], 19%; in test [6], 18%; in test [7] it was 22%; in [9] it was 22%. Besides, the inhibition in test [10] was 12%. Besides, the result (in test [2]; in test [3]; in the test with Escherichia coli [8]; in the test on Escherichia coli [11]) was inactive.
Consider `COc1ccc(C(=O)N/N=C/c2cc(I)cc(I)c2O)cc1OC`, for which the inhibition amounted to 19% in [1]; 4% in [4]; 30% in test [5]; 40% in [6]; 24% in [7]; 33% in test [9]. Moreover, in test [10], the inhibition turned out to be 23%. For the same compound, the result (in [2]; in [3]; in the test on Escherichia coli [8]; in the test with Escherichia coli [11]) was inactive.
With `O=C(COc1ccc(F)cc1)N/N=C/c1cc(I)cc(I)c1O`, the inhibition was determined as 15% in test [1]; 0% in test [4]; 21% in test [5]; 44% in test [6]; 30% in [7]; 36% in [9]. Also, the inhibition in test [10] is 18%. The result (in test [2]; in test [3]; in the test on Escherichia coli [8]; with Escherichia coli [11]) was inactive.
As for `CCN(CC)c1ccc(/C=N/NC(=O)COc2ccc(F)cc2)c(O)c1`, the inhibition in test [1] was determined as 17%; in test [4], 11%; in test [5], 35%; in test [6] it was 50%; in test [7] it was 54%; in test [9], 58%. Further, the inhibition in [10] came to 23%. For the same compound, the result (in test [2]; in test [3]; in the test with Escherichia coli [8]; with Escherichia coli [11]) was inactive.
In the case of `O=C(CCc1ccc(O)cc1)N/N=C/c1c(O)cc(O)cc1O`, the inhibition in test [1] worked out at 20%; in test [4], 18%; in test [5] it was 25%; in [6] it was 46%; in [7], 29%; in [9], 36%. In addition, the inhibition in test [10] was 23%. In addition, the outcome (in test [2]; in test [3]; with Escherichia coli [8]; in the test with Escherichia coli [11]) was inactive.
As to `COc1cc(Br)cc(/C=N/NC(=O)C(N)=O)c1O`, the inhibition in [1] is 1%; in test [4], -4%; in test [5] it was 10%; in test [6], 78%; in test [7] it was 9%; in test [9] it was 47%. The inhibition in test [10] was determined as 8%. Further, the outcome (in test [2]; in test [3]; in the test on Escherichia coli [8]; in the test with Escherichia coli [11]) was inactive.
Turning to `Cc1nnsc1C(=O)N/N=C/c1cc(F)cc(Cl)c1O`, the outcome with Escherichia coli [8] and in the test on Escherichia coli [11] was inactive.
With `COc1cccc(/C=N/NC(=O)c2cc(OC)c(OC)c(OC)c2)c1O`, the inhibition is 17% in test [1]; 14% in [4]; 20% in [5]; 68% in test [6]; 43% in test [7]; 65% in test [9]. In test [10], the inhibition amounted to 15%. Moreover, the outcome (in test [2]; in test [3]; in the test on Escherichia coli [8]; with Escherichia coli [11]) was inactive.
Regarding `O=C(CC12CC3CC(CC(C3)C1)C2)N/N=C/c1cc([N+](=O)[O-])cc([N+](=O)[O-])c1O`, the inhibition was 1% in test [1]; -5% in test [4]; 6% in test [5]; 13% in [6]; 18% in test [7]; 20% in test [9]. Further, the inhibition in test [10] came to 10%. Further, the outcome (in test [2]; in test [3]; in the test with Escherichia coli [8]; with Escherichia coli [11]) was inactive.
